Tests used:
Type in all cases: functional
U-251 = test: Cytotoxicity against human U251 cells assessed as cell growth at 100 nM after 48 hrs by sulforhodamine B assay; conditions: U-251, 48 h, read-out: Activity
DU-145 [1] = test: Growth inhibition of human DU145 cells after 48 hrs by sulforhodamine B assay; conditions: DU-145, 48 h
How it was run: (§1)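 NCI five-dose SRB assay in RPMI 1640 with 5% FBS and 2 mM L-glutamine. Cells were preincubated 24 h, then exposed 48 h at 37 °C to five concentrations (10-fold or half-log serial dilutions from DMSO stocks). TCA fixation, SRB staining, and absorbance at 515 nm followed. IC50 was taken where [(Ti−Tz)/(C−Tz)]×100 = 50, with Tz as time-zero cell density.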

DU-145 [2] = test: Cytotoxicity against human DU145 cells assessed as cell growth at 0.001 uM after 48 hrs by sulforhodamine B assay; conditions: DU-145, 48 h, read-out: Activity
HOP-62 [3] = test: Cytotoxicity against human HOP62 cells assessed as cell growth at 10 uM; conditions: read-out: Activity
How it was run: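 Single-dose NCI-60 screen at 10 µM. Cells were grown in RPMI 1640 with 5% FBS and 2 mM L-glutamine, then treated for 48 h at 37 °C. Protein was measured by SRB staining with absorbance at 515 nm. Percentage growth was recorded, and inhibition percentage was calculated as 100 minus growth percentage.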

Malme-3M [4] = test: Cytotoxicity against human MALME-3M cells assessed as cell growth at 100 nM after 48 hrs by sulforhodamine B assay; conditions: read-out: Activity
ACHN = test: Cytotoxicity against human ACHN cells assessed as cell growth at 100 nM after 48 hrs by sulforhodamine B assay; conditions: read-out: Activity
How it was run: (§2)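 NCI-60 five-dose screen. Cells were grown in RPMI 1640 with 5% FBS and 2 mM L-glutamine, plated at 5000–40,000 cells/well and preincubated for 24 h. Time-zero plates were TCA-fixed. DMSO-solubilized drug was added at five concentrations (10-fold or ½-log serial dilutions) for 48 h at 37 °C, 5% CO2. Cells were TCA-fixed, stained with 0.4% SRB and read at 515 nm. Percent growth used time-zero, control and test absorbances.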

SK-OV-3 = test: Cytotoxicity against human SKOV3 cells assessed as cell growth at 1 uM after 48 hrs by sulforhodamine B assay; conditions: SK-OV-3, 48 h, read-out: Activity
CCRF-CEM [5] = test: Cytotoxicity against human CCRF-CEM cells assessed as cell growth at 0.001 uM after 48 hrs by sulforhodamine B assay; conditions: read-out: Activity; how it was run: as §2
OVCAR-4 = test: Cytotoxicity against human OVCAR4 cells assessed as cell growth at 0.001 uM after 48 hrs by sulforhodamine B assay; conditions: OVCAR-4, 48 h, read-out: Activity
HOP-92 = test: Cytotoxicity against human HOP92 cells assessed as cell growth at 0.001 uM after 48 hrs by sulforhodamine B assay; conditions: HOP-92, 48 h, read-out: Activity
EKVX [6] = test: Cytotoxicity against human EKVX cells assessed as cell growth at 0.001 uM after 48 hrs by sulforhodamine B assay; conditions: read-out: Activity
NCI-H226 = test: Cytotoxicity against human NCI-H226 cells assessed as cell growth at 10 uM; conditions: read-out: Activity
How it was run: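 NCI-60 screen: cells grown in RPMI 1640 with 5% FBS and 2 mM L-glutamine, plated at 5000–40,000 cells/well according to doubling time, and preincubated 24 h at 37 °C, 5% CO2. The single 10 µM dose (DMSO stock) was added, then incubated 48 h. Cells were TCA-fixed and stained with 0.4% SRB, read at 515 nm, and growth % calculated against time-zero and control plates.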

HCT-15 = test: Growth inhibition of human HCT15 cells after 48 hrs by sulforhodamine B assay; conditions: HCT-15, 48 h
How it was run: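 NCI 60-cell screen, five-dose mode. Cells grown in RPMI 1640 with 5% FBS and 2 mM L-glutamine and plated at 5000-40,000 cells/well according to doubling time. After 24 h preincubation, a Tz plate was TCA-fixed. Five concentrations (10-fold or 1/2 log dilutions) were applied for 48 h at 37 °C. SRB staining read at 515 nm. IC50 taken from [(Ti-Tz)/(C-Tz)]×100 = 50.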

Malme-3M [7] = test: Cytotoxicity against human MALME-3M cells assessed as cell growth at 0.001 uM after 48 hrs by sulforhodamine B assay; conditions: read-out: Activity
SNB-75 [8] = test: Cytotoxicity against human SNB75 cells assessed as cell growth at 100 nM after 48 hrs by sulforhodamine B assay; conditions: SNB-75, 48 h, read-out: Activity
OVCAR-5 = test: Cytotoxicity against human OVCAR5 cells assessed as cell growth at 0.001 uM after 48 hrs by sulforhodamine B assay; conditions: OVCAR-5, 48 h, read-out: Activity
786-0 = test: Cytotoxicity against human 786-0 cells assessed as cell growth at 100 nM after 48 hrs by sulforhodamine B assay; conditions: 786-0, 48 h, read-out: Activity; how it was run: as §2
[9] = Cytotoxicity against human RPMI8266 cells assessed as cell growth at 0.01 uM after 48 hrs by sulforhodamine B assay; conditions: read-out: Activity
EKVX [10] = test: Cytotoxicity against human EKVX cells assessed as cell growth at 0.01 uM after 48 hrs by sulforhodamine B assay; conditions: read-out: Activity
SNB-75 [11] = test: Cytotoxicity against human SNB75 cells assessed as cell growth at 0.01 uM after 48 hrs by sulforhodamine B assay; conditions: SNB-75, 48 h, read-out: Activity
NCI-H522 = test: Cytotoxicity against human NCI-H522 cells assessed as cell growth at 0.01 uM after 48 hrs by sulforhodamine B assay; conditions: NCI-H522, 48 h, read-out: Activity
HOP-62 [12] = test: Cytotoxicity against human HOP62 cells assessed as cell growth at 1 uM after 48 hrs by sulforhodamine B assay; conditions: HOP-62, 48 h, read-out: Activity
IGROV-1 = test: Cytotoxicity against human IGROV1 cells assessed as cell growth at 0.001 uM after 48 hrs by sulforhodamine B assay; conditions: IGROV-1, 48 h, read-out: Activity
CCRF-CEM [13] = test: Growth inhibition of human CCRF-CEM cells after 48 hrs by sulforhodamine B assay; how it was run: as §1
PC-3 [14] = test: Cytotoxicity against human PC3 cells assessed as cell growth at 0.001 uM after 48 hrs by sulforhodamine B assay; conditions: PC-3, 48 h, read-out: Activity
COLO 205 = test: Cytotoxicity against human COLO205 cells assessed as cell growth at 0.001 uM after 48 hrs by sulforhodamine B assay; conditions: COLO 205, 48 h, read-out: Activity; how it was run: as §2
K562 = test: Cytotoxicity against human K562 cells assessed as cell growth at 0.01 uM after 48 hrs by sulforhodamine B assay; conditions: K562, 48 h, read-out: Activity
PC-3 [15] = test: Cytotoxicity against human PC3 cells assessed as cell growth at 100 nM after 48 hrs by sulforhodamine B assay; conditions: PC-3, 48 h, read-out: Activity
SNB-75 [16] = test: Cytotoxicity against human SNB75 cells assessed as cell growth at 0.001 uM after 48 hrs by sulforhodamine B assay; conditions: SNB-75, 48 h, read-out: Activity

COc1cc(C)cc(-c2nn(CC#N)cc2-c2ccc(-c3cccc(C(C)=O)c3)nc2)c1
growth at 0.1 µM (U-251): 95% | GI50 (DU-145 [1]): 1.98 µM | LC50 (DU-145 [1]): > 100 µM | TGI (DU-145 [1]): 4.95 µM | growth at 0.001 µM (DU-145 [2]): 110% | growth at 10 µM (HOP-62 [3]): 32.1% | growth at 0.1 µM (Malme-3M [4]): 66% | growth at 0.1 µM (ACHN): 93% | growth at 1 µM (SK-OV-3): -4% | growth at 0.001 µM (CCRF-CEM [5]): 96% | growth at 0.001 µM (OVCAR-4): 99% | growth at 0.001 µM (HOP-92): 84% | growth at 0.001 µM (EKVX [6]): 99% | growth at 10 µM (NCI-H226): 47.8% | GI50 (HCT-15): 2.14 µM | TGI (HCT-15): > 100 µM | CC50 (HCT-15; read-out: LC50 (the source's name)): > 100 µM | growth at 0.001 µM (Malme-3M [7]): 97% | growth at 0.1 µM (SNB-75 [8]): 79% | growth at 0.001 µM (OVCAR-5): 74% | growth at 0.1 µM (786-0): 92% | growth at 0.01 µM [9]: 93% | growth at 0.01 µM (EKVX [10]): 99% | growth at 0.01 µM (SNB-75 [11]): 83% | growth at 0.01 µM (NCI-H522): 82% | growth at 1 µM (HOP-62 [12]): 16% | growth at 0.001 µM (IGROV-1): 106% | GI50 (CCRF-CEM [13]): 2.61 µM | LC50 (CCRF-CEM [13]): > 100 µM | TGI (CCRF-CEM [13]): > 100 µM | growth at 0.001 µM (PC-3 [14]): 94% | growth at 0.001 µM (COLO 205): 103% | growth at 0.01 µM (K562): 80% | growth at 0.1 µM (PC-3 [15]): 85% | growth at 0.001 µM (SNB-75 [16]): 82%
